According to ChEMBL document CHEMBL3853331, “Preparation, Antiepileptic Activity, and Cardiovascular Safety of Dihydropyrazoles as Brain-Penetrant T-Type Calcium Channel Blockers” (J Med Chem, 2016):

Columns and labels:
[1] = Drug uptake in Wistar rat brain at 100 mg/kg, po measured after 1 hr; type: ADME, organism-based; settings: read-out: Drug uptake
How it was run: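 Male Wistar rats given oral doses of 10, 30 or 100 mg/kg. Plasma, brain and CSF collected at 1 h, and at 3 h for the 10 mg/kg dose; compound concentrations measured in each.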

[2] = Plasma concentration in Wistar rat at 10 mg/kg, po measured after 3 hrs; type: ADME, organism-based
[3] = molecular target: Voltage-dependent T-type calcium channel subunit alpha-1H (Homo sapiens, UniProt O95180); assay: Inhibition of human T-type calcium channel Cav3.2 expressed in CHO cells assessed as inhibition of calcium tail current at -90 mV holding potential measured after 150 secs by QPatch assay; type: cell-based
How it was run: (§1)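 CHO cells stably expressing human Cav3.1, Cav3.2 or Cav3.3, automated QPatch recording. 3-ms depolarization to +20 mV from a holding potential of -90 or -60 mV. Ca2+ tail current measured at -60 mV. Cs-glutamate internal and TEA-Cl external solution with 5 mM Ca2+. Effect read 150 s after application.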

[4] = Clearance in Wistar rat plasma at 0.2 mg/kg, iv administered 2 hrs after aminobenzotriazol-treatment; type: ADME, organism-based
How it was run: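 Male Wistar rats dosed iv at 0.2 mg/kg or po at 2 mg/kg. In the inhibited arm, the broad CYP inhibitor aminobenzotriazol was given orally 2 h before dosing. Clearance, Vss and half-life derived from plasma concentrations after the iv dose; Cmax and Tmax from the po dose.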

[5] = molecular target: Voltage-dependent T-type calcium channel subunit alpha-1I (Homo sapiens, UniProt Q9P0X4); assay: Inhibition of human T-type calcium channel Cav3.3 expressed in CHO cells assessed as inhibition of calcium tail current at -60 mV holding potential measured after 150 secs by QPatch assay; type: cell-based; how it was run: as §1
Voltage-dependent T-type calcium channel subunit alpha-1I, sequence (Q9P0X4 whole entry): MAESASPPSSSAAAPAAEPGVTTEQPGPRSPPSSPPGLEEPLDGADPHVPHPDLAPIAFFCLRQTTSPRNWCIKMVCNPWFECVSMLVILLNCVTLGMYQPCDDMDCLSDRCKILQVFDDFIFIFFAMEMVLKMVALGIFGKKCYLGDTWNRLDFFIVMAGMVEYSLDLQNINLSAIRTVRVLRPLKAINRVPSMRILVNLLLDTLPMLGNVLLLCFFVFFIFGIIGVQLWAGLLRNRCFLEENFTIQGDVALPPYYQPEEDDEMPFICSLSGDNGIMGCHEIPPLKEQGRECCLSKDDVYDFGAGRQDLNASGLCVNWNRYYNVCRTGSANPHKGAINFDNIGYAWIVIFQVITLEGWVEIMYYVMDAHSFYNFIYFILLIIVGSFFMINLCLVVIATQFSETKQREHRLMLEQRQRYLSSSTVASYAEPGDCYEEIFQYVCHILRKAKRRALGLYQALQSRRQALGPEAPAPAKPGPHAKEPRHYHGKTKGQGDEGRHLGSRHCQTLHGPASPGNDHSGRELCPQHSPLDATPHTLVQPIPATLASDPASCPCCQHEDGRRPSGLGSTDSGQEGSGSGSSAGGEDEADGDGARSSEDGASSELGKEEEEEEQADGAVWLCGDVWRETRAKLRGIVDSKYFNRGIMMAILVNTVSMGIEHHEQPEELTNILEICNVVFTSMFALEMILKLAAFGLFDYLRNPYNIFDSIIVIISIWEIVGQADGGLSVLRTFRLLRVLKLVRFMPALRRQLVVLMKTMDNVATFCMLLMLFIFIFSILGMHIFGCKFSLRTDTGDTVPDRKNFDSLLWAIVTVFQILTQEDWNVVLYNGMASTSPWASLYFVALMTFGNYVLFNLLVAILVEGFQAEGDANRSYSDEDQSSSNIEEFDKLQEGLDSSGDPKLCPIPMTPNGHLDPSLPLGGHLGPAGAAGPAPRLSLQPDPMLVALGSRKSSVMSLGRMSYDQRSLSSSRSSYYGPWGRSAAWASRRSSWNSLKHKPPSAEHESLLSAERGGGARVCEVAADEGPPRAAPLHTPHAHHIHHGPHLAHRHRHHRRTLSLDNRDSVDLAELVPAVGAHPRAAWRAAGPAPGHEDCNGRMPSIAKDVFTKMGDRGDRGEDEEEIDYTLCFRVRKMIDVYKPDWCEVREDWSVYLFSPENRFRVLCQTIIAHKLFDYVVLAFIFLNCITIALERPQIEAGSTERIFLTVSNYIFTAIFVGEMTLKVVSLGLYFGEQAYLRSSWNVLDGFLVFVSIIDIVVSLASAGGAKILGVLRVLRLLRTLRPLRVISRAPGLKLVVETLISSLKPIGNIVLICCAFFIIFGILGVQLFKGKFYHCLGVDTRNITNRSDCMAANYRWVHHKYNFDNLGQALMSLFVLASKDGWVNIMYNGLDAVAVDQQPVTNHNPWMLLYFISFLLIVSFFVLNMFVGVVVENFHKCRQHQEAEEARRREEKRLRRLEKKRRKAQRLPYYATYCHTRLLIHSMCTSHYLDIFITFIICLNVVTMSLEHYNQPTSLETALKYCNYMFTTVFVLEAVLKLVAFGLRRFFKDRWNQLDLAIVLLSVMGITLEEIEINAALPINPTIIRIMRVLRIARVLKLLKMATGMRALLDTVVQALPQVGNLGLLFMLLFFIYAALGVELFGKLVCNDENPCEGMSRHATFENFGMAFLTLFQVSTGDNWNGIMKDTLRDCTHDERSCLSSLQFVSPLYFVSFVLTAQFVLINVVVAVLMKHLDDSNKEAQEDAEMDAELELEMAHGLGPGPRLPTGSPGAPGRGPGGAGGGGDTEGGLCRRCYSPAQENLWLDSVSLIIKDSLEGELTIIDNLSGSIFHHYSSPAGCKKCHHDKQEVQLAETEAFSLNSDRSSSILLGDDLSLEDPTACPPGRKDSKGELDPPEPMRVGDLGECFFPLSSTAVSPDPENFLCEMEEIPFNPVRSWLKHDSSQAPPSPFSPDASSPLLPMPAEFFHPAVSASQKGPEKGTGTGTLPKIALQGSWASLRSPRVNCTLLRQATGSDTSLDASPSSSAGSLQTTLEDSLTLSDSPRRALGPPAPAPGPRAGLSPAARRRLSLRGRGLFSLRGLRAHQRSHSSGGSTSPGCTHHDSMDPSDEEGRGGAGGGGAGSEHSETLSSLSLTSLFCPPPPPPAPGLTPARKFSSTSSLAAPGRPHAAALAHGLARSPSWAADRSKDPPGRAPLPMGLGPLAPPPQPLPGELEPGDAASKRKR

Voltage-dependent T-type calcium channel subunit alpha-1H, sequence (O95180 whole entry): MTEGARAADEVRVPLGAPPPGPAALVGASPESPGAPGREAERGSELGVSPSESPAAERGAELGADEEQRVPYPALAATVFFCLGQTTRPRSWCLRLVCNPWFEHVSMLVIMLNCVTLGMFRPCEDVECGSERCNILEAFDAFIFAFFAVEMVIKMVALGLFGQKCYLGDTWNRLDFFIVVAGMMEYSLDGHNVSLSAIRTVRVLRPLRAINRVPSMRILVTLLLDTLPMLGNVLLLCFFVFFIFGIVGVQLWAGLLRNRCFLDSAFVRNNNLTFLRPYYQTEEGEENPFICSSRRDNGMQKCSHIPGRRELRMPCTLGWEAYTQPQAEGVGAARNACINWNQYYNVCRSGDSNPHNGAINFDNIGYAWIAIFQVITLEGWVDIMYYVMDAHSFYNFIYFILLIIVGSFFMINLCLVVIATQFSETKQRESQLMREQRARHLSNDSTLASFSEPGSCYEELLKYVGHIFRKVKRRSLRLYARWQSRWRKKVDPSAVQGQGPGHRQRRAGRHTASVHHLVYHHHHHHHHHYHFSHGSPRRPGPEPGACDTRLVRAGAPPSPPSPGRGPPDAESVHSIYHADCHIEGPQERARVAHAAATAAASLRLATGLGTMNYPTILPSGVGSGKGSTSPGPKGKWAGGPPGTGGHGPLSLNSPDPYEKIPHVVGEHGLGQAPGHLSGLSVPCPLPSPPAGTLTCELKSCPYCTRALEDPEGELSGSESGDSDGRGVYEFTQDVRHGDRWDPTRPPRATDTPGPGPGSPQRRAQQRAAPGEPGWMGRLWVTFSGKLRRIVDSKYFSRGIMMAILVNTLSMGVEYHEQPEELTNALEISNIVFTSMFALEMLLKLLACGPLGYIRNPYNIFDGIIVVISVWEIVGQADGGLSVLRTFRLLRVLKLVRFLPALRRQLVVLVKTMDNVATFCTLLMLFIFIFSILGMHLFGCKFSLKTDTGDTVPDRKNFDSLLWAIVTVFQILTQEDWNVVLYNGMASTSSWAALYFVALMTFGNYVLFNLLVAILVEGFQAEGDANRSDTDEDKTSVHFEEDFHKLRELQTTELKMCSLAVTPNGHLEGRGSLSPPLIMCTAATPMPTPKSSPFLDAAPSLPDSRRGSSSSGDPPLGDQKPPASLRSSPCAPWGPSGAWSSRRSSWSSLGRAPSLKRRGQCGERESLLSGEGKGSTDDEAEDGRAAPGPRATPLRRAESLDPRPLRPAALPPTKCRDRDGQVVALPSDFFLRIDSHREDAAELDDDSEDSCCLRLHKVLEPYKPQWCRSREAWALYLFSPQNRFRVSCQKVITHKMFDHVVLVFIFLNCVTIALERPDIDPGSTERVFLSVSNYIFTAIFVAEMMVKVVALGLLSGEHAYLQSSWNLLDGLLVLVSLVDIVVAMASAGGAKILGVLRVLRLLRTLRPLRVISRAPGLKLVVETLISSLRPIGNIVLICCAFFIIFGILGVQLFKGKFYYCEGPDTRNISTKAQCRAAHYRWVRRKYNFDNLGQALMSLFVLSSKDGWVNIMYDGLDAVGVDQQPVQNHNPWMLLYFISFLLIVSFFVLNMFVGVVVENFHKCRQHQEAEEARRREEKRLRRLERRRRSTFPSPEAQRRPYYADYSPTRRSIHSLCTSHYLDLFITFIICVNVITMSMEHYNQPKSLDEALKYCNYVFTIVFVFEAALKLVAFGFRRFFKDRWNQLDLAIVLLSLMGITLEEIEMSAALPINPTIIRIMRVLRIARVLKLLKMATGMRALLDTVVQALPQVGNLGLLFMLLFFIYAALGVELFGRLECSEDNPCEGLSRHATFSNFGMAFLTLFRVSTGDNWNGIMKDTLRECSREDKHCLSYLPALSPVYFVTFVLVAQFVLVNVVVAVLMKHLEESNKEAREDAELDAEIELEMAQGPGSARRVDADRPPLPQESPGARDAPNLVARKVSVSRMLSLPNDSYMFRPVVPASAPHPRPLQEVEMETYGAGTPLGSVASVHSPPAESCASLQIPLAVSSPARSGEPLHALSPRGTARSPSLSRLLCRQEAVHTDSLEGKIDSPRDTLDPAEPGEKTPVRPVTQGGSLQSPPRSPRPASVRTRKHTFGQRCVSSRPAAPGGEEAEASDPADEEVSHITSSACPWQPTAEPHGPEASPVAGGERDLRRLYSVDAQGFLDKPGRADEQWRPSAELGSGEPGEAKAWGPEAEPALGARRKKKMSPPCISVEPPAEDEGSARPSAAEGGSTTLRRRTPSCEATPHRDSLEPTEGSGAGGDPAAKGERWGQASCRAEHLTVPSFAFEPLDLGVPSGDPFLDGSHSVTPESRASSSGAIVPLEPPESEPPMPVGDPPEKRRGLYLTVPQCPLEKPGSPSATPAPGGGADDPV

concentration at 1 h [1]: 4270 nM | concentration at 3 h [2]: 290 nM | IC50 [3]: 1700 nM | clearance [4]: 1.6 mL/min/kg | IC50 [5]: 2000 nM
Compound: O=C(Nc1ccc(F)cc1)N1N=C(c2ccncc2)CC1c1ccc(F)cc1 (stereo not given)
